Measurements: publication PMC3559019 (Chemistry & biology, 2013)

Assays:
[1] = system: Nef-defective (ΔNef) HIV-1 NL4-3; experiment: Nef-defective HIV-1 replication in CEM-T4 cells; format: cell-based
Nef dimerization = Nef dimerization (Human immunodeficiency virus type 1 group M subtype B, UniProt P03407); experiment: BiFC assay for Nef dimerization in 293T cells; format: cell-based, HIV-1; settings: 1–6 μM, 48 h
Lyn = Lyn (Homo sapiens, UniProt P07948); experiment: In vitro kinase assay, Lyn; format: biochemical
Chain of Lyn (P07948 whole entry, species assumed): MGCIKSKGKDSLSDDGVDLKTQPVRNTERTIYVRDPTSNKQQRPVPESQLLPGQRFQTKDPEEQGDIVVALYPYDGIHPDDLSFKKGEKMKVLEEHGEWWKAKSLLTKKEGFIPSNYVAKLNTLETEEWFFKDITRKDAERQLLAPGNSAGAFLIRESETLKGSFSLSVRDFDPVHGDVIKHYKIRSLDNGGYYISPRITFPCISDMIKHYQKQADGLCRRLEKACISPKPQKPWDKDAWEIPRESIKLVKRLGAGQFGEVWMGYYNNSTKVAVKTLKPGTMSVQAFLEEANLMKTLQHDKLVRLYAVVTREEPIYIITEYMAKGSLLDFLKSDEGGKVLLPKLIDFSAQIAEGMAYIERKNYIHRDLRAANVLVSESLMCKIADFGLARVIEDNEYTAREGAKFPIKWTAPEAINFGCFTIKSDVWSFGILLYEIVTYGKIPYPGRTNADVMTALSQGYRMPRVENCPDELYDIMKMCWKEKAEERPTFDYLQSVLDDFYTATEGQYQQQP

[2] = system: HIV-1 Nef Asn126 mutants (Ala, Leu, Gln); experiment: Surface plasmon resonance, Nef Asn126 mutants; format: binding; settings: SPR, B9 10 μM
SIV quasispecies ΔB670 = experiment: SIV replication in CEM-174 cells; format: cell-based; settings: Simian immunodeficiency virus, CEM174, 120 h, read-out: IC50, SIV replication
How it was run: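 CEM-174 cells received test compound in DMSO over a range of concentrations, 1 h before infection with the pathogenic SIV quasispecies ΔB670. Replication was measured 5 d later as p27 Gag protein by ELISA.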

[3] = system: Nef-dependent SFK activation; experiment: Endogenous SFK activation in HIV-infected CEM-T4 cells; format: cell-based; settings: 1.0 μM
How it was run: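 CEM-T4 cells (1 × 10^5) were infected with 50 pg p24 equivalents/ml wild-type HIV-1 NL4-3, ΔNef mutant or Nef chimeras in 10 ml, with test compound (1 μM) or DMSO carrier. Cells were lysed 8 days later and SFKs were immunoprecipitated with a pan-specific antibody. Immunoblots used an anti-pY418 activation-loop antibody. Lysates were blotted for Gag, Nef and actin (loading control). Uninfected cells were included.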

c-Src = c-Src (Homo sapiens, UniProt P12931); experiment: In vitro kinase assay, c-Src; format: biochemical
Chain of c-Src (P12931 whole entry, species assumed): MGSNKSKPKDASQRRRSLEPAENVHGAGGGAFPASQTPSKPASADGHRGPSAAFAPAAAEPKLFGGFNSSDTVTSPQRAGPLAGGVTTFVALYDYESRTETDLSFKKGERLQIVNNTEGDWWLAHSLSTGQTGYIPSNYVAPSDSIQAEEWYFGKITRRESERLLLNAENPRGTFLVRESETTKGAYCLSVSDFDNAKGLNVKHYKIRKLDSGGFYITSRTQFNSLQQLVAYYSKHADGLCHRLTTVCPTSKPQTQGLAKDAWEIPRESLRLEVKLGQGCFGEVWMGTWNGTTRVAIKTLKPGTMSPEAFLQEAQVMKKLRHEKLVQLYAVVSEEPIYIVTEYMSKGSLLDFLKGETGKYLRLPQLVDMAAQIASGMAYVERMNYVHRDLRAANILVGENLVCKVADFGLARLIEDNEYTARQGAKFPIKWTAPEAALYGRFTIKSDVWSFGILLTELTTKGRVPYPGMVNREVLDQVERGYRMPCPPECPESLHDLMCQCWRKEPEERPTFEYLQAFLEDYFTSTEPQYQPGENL

Lck = Lck (Homo sapiens, UniProt P06239); experiment: In vitro kinase assay, Lck; format: biochemical
Chain of Lck (P06239 whole entry, species assumed): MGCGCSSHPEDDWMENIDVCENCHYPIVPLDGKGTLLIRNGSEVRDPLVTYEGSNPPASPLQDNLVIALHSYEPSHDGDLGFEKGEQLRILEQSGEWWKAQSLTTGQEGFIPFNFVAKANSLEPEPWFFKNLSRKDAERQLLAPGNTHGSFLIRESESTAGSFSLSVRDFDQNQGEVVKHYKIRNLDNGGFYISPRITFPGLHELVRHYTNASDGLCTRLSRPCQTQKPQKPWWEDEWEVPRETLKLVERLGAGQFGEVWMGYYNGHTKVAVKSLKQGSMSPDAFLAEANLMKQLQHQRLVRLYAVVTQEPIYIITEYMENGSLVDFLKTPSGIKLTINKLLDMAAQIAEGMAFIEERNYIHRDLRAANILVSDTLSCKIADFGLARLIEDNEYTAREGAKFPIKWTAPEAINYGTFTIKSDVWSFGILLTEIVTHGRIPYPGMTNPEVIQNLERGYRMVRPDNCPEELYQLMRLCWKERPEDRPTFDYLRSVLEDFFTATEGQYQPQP

SIV ΔB670 = experiment: SIV infectivity in TZM-bl reporter cells; format: cell-based; settings: Simian immunodeficiency virus, read-out: IC50, SIV infectivity
How it was run: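 TZM-bl reporter cells (2.5 × 10^4/well) were plated 8 h before infection to adhere. Test compound was pre-incubated with SIV ΔB670 for 4 h, then added to the cells (final 200 μl). After 48 h at 37 °C, cells were washed with PBS and lysed. Infectivity was read as luciferase luminescence.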

HIV-1 NL4-3 = experiment: HIV-1 infectivity in TZM-bl reporter cells; format: cell-based; settings: luciferase 48 h

Chain of Nef dimerization (P03407 whole entry): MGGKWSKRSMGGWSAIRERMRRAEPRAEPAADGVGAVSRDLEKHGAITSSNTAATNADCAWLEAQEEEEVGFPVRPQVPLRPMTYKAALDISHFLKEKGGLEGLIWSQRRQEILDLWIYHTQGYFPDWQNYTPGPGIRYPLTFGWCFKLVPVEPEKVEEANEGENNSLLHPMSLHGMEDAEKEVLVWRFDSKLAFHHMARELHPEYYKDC

NC(=S)n1nc(-c2ccc([N+](=O)[O-])cc2)c(/N=N/c2cccc(Cl)c2)c1O [B9, (E)-4-((3-chlorophenyl)diazenyl)-5-hydroxy-3-(4-nitrophenyl)-1H-pyrazole-1-carbothioamide]
Effect on Nef-defective HIV replication (chimera experiment) ([1]; 0.3 and 1.0 μM, 10 days): no effect | Effect on replication of Nef-defective HIV-1 ([1]; highest concentration tested 3.0 μM): unaffected | Nef BiFC signal (Nef dimerization) (Nef dimerization): concentration-dependent loss | IC50 (Lyn): > 20 µM | Binding to Nef Asn126 mutants [2]: none of these mutants demonstrated detectable binding | IC50 (SIV quasispecies ΔB670): ~1 µM | Nef-dependent SFK activation (pY418) [3]: completely inhibited | IC50 (c-Src): > 20 µM | IC50 (Lck): > 20 µM | IC50 (SIV ΔB670): ~3 µM | Nef-mediated enhancement of HIV-1 infectivity (HIV-1 NL4-3): inhibited Nef-mediated enhancement of HIV-1 infectivity in a concentration-dependent manner
